pIC50: −log10 of the molar value. Calls of active or inactive are those of the source. The rule behind the calls is not given here. Where only a bound is given, the exact number is not on record here.

The target in data set [1] is T1, CAAX prenyl protease 2 (Homo sapiens) (UniProt Q9Y256).
T1 sequence (whole entry): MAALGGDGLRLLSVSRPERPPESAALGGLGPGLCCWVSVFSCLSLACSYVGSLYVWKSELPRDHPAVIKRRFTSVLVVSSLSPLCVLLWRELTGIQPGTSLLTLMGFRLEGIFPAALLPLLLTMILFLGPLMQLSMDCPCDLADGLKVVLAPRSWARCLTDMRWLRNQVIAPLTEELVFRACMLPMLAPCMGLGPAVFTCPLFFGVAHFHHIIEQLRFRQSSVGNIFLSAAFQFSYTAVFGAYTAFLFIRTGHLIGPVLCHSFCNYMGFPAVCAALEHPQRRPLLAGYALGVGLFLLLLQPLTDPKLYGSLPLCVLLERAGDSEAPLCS
In words: Inhibition of human Rce1-mediated CaaX protease activity using […] and […] as substrate assessed as residual activity at 10 uM measured every 30 to 60 seconds for 60 mins. In short, it runs like this: (§1)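 Membranes from yeast SM3614 (ste24 rce1 null) overexpressing human Rce1, 0.25 mg/mL final in 200 mM Tris pH 7.5, 200 mM NaCl, 1 mg/mL BSA. […] Reaction started with 20 μM ABZ-KSKTKC(farnesyl)QLIM. Fluorescence (ex 320/em 420) read every 30–60 s for 60 min at 30 °C. Initial velocities trypsin-normalised; activity given as % of DMSO control.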

The target in the next data set is T2, CAAX prenyl protease 2 (Homo sapiens, UniProt Q9Y256).
T2 sequence (Q9Y256 whole entry): T1 sequence (whole entry)
As to the kind of experiment: Inhibition of human Rce1-mediated CaaX protease activity using ABZ-KSKTKC(farnesyl)QIIM and ABZ-KSKTKC(farnesyl)VIQI as substrate assessed as residual activity measured every 30 to 60 seconds for 60 mins. A digest of the protocol:
as §1

Data set [2] in a line: Cytotoxicity against human HCT116 cells assessed as cell death at 25 uM after 20 hrs by celltiter blue assay (reference value: 0.4%). In kind it is cell-based. The conditions noted are these: hct-116, 20 h. A digest of the protocol:
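HCT-116 cells grown in DMEM with 10% FBS and 1% NEAA at 37 °C, 5% CO2, seeded 7 × 10^3 per well, exposed 20 h to 25 μM compound (0.4% DMSO vehicle; untreated control). CellTiter-Blue added for 4 h, fluorescence read at 560/590 nm. Values relative to untreated cells, mean of three independent experiments with SEM.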
(In general: Resazurin is reduced to fluorescent resorufin, in cell work by metabolically active cells.)

The target of data set [3] is T3, CAAX prenyl protease 1 homolog (Homo sapiens) (UniProt O75844).
T3 sequence (whole entry): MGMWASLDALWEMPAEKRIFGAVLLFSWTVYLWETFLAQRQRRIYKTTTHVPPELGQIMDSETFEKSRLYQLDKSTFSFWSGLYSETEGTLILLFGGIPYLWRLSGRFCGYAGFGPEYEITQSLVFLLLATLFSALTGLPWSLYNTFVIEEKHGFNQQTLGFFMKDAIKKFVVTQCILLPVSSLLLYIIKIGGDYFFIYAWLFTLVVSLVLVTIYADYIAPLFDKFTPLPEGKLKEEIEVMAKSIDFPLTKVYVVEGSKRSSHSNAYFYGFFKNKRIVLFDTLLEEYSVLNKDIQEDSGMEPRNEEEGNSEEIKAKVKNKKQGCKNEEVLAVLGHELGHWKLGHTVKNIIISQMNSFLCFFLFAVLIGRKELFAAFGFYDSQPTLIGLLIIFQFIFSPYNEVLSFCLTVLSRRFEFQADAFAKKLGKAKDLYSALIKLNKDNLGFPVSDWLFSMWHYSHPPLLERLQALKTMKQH
In words: Inhibition of human FACE1-mediated CaaX protease activity at 10 uM measured every 30 to 60 seconds for 60 mins. In short, it runs like this:
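Human Ste24 overexpressed in yeast strain SM3614 (ste24 rce1 null); membranes 0.25 mg/mL final in 200 mM Tris pH 7.5, 200 mM NaCl, 1 mg/mL BSA. Pretreated 15 min at 30 °C with 10 μM compound in duplicate, then 20 μM ABZ-KSKTKC(farnesyl)VIQL substrate added. Fluorescence (ex 320/em 420) read every 30–60 s for 60 min at 30 °C. Initial velocities normalised via trypsin-digest maximum fluorescence and expressed as % of DMSO control. SD shown.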

The test system of data set [4] is Protein farnesyltransferase (Rattus norvegicus). As to the kind of experiment: Inhibition of protein farnesyltransferase (rat) at 50 uM measured every 40 seconds for 60 mins.
The target in data set [5] is T1, CAAX prenyl protease 2 (Homo sapiens). As to the kind of experiment: Inhibition of Rce1 in human HCT116 cells assessed as mislocalization of EGFP-K-Ras in plasma membrane at 25 uM after 20 hrs by fluorescence assay. The conditions noted are these: HCT-116.
For data set [6] the target is unchanged. As to the kind of experiment: Effect on EGFP-H-Ras plasma membrane association in human HCT116 cells at 25 uM after 20 hrs by fluorescence assay. Particulars: HCT-116.
Data set [7] has the same target. In words: Effect on EGFP-N-Ras plasma membrane association in human HCT116 cells at 25 uM after 20 hrs by fluorescence assay. The conditions noted are these: HCT-116.

The pIC50 is −log10 of the IC50, conventionally taken in molar units. Take `O=C(O)c1ccc(NC(c2ccc(Br)cc2)c2ccc3cccnc3c2O)cc1` (centres undefined): in data set [1], the Activity was determined as 23%. The pIC50 on CAAX prenyl protease 2 is 5.17. Also, the Cell death in data set [2] is given as 25%. Besides, the inhibition result in data set [3] and in data set [4] was “inactive” each time. Moreover, the K-Ras plasma membrane association in data set [5] amounted to 16%.

Consider `O=C(O)c1ccc(NC(c2ccc3cccnc3c2O)C2CCCCC2)cc1` (centres undefined), for which the Activity in data set [1] amounted to 34%. For the same compound, the negative logarithm of the IC50 (pIC50) on CAAX prenyl protease 2 is 5.01. Further, the Cell death in data set [2] is listed as under 10%. Further, the inhibition entry in data set [3] is “inactive”.

In the case of `O=C(O)c1cccc(NC(c2ccccc2)c2ccc3ccccc3c2O)c1` (centres undefined), the Activity in data set [1] is 23%. In addition, the pIC50 on CAAX prenyl protease 2 is 5.28. The Cell death in data set [2] was under 10%. Further, the inhibition result in data set [3] and in data set [4] was “inactive” throughout.

In the case of `CC(C)(C)c1ccc(NC(c2ccccc2)c2ccc3ccccc3c2O)cc1` (centres undefined), the Activity in data set [1] worked out at 38%. The negative-log IC50 (pIC50) on CAAX prenyl protease 2 is 5.30. Also, in data set [2], the Cell death is under 10%. For the same compound, the inhibition entry in data set [3] is “inactive”.

As to `O=C(O)c1ccc(NC(c2ccccc2)c2ccc3cccnc3c2O)cc1` (centres undefined), in data set [1], the Activity is 25%. Besides, the pIC50 on CAAX prenyl protease 2 is 5.16. Moreover, in data set [2], the Cell death is under 10%. In addition, the inhibition entry in data set [3] is “inactive”.

As to `Oc1c(C(Nc2ccccc2)c2ccccc2)ccc2cccnc12` (centres undefined), the Activity in data set [1] was found to be 39%. Besides, at CAAX prenyl protease 2, the pIC50 was 5.05. For the same compound, in data set [2], the Cell death was under 10%. Also, the inhibition entry in data set [3] and in data set [4] was “inactive” in each case. Also, the PM association is 14% in data set [6] and 10% in data set [7].

In the case of `Oc1c(C(Nc2ccccc2)c2ccccc2)cc(Br)c2ccccc12` (centres undefined), the Activity in data set [1] is 27%. Further, the pIC50 on CAAX prenyl protease 2 is 5.27. In addition, the Cell death in data set [2] was under 10%. Besides, the inhibition result in data set [3] is “inactive”.

For the origin of these results see ChEMBL document CHEMBL3739299, “8-Hydroxyquinoline-based inhibitors of the Rce1 protease disrupt Ras membrane localization in human cells” (Bioorg Med Chem, 2016).
